Data from article PMC3103050 (Genes to cells : devoted to molecular & cellular mechanisms, 2009).
Like-named read-outs stand apart in the source and are kept apart here.

B1: GST-REV1(826–1251) (domain or fragment, human, UniProt Q9UBZ9 826-1251, looked up)
chain: PTNLNPSTCPSRPSVQSSHFPSGSYSVRDVFQVQKAKKSTEEEHKEVFRAAVDLEISSASRTCTFLPPFPAHLPTSPDTNKAESSGKWNGLHTPVSVQSRLNLSIEVPSPSQLDQSVLEALPPDLREQVEQVCAVQQAESHGDKKKEPVNGCNTGILPQPVGTVLLQIPEPQESNSDAGINLIALPAFSQVDPEVFAALPAELQRELKAAYDQRQRQGENSTHQQSASASVPKNPLLHLKAAVKEKKRNKKKKTIGSPKRIQSPLNNKLLNSPAKTLPGACGSPQKLIDGFLKHEGPPAEKPLEELSASTSGVPGLSSLQSDPAGCVRPPAPNLAGAVEFNDVKTLLREWITTISDPMEEDILQVVKYCTDLIEEKDLEKLDLVIKYMKRLMQQSVESVWNMAFDFILDNVQVVLQQTYGSTLKVT

Columns and labels:
His-REV1(1130–1251) [1] = biological target: T1, His-REV1(1130–1251) (Homo sapiens, UniProt Q9UBZ9); assay: Surface plasmon resonance, His-REV1; format: binding; conditions: SPR, BIACORE 2000, CM5 chip; His-REV1(1130–1251) 1.1 µM in Fig. 2A
T1 sequence (Q9UBZ9 1130-1251): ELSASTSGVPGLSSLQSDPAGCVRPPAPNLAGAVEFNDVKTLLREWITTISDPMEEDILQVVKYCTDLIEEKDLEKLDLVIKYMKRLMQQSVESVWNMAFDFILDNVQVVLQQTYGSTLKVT
In short: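 SPR on BIACORE 2000. Synthetic peptides carrying an added N-terminal Cys were thiol-coupled to CM5 dextran. His-REV1(1130–1251) was cut from a GST-His fusion with Factor Xa, purified on Ni-NTA, then cleared of uncleaved fusion on glutathione resin. Varying concentrations were injected in 10 mM HEPES pH 7.5, 150 mM NaCl, 3 mM EDTA, 0.005% P20 at 20 µl/min, 25°C; contact 60 s, dissociation 120 s. Control-cell signal was subtracted. Kd came from equilibrium analysis of mean signals.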

REV1(1130–1218) = assay: Surface plasmon resonance, REV1; format: binding, human; conditions: SPR; REV1 derivative lacking a portion essential for the interaction with Polκ; data not shown
PCNA [2] = biological target: PCNA (Homo sapiens, UniProt P12004); assay: Surface plasmon resonance, PCNA binding to immobilized peptides; conditions: SPR; data not shown
In short: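 PCNA binding by SPR against synthetic peptides that carry an added N-terminal Cys, coupled through the sulfhydryl to CM5 carboxylated dextran sensor chips by thiol activation chemistry. The peptide–protein signal minus the control-cell signal was analysed and scored + or −.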

His-REV1(1130–1251) [3] = biological target: T2, His-REV1(1130–1251) (human, UniProt Q9UBZ9 1130-1251); assay: SPR
T2 sequence (looked up): T1 sequence (Q9UBZ9 1130-1251)

PCNA [4] = biological target: T3, PCNA (UniProt P12004 1-261); assay: SPR
PCNA [5] = biological target: T3, PCNA; assay: SPR; remark: listed apart in the source
His-Polκ(1–615) = biological target: T4, His-Polκ(1–615) (human, UniProt Q9UBT6 1-615); assay: pull-down
T4 sequence (looked up): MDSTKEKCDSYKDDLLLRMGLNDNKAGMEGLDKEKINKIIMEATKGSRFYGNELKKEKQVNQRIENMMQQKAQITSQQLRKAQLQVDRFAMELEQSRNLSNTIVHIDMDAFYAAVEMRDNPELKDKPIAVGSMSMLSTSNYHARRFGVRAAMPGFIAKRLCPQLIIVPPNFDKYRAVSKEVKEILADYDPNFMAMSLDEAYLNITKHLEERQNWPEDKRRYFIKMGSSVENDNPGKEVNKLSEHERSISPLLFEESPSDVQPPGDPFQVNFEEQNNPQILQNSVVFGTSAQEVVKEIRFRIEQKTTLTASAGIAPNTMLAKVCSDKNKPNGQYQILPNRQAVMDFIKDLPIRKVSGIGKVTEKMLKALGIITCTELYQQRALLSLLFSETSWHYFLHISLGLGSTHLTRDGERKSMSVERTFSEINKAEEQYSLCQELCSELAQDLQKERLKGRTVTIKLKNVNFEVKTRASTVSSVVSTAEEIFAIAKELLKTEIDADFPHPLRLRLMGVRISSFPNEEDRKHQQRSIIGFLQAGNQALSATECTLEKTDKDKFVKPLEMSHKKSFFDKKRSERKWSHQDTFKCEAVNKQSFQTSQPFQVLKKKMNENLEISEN

GST-REV1(826–1251) = biological target: B1; assay: pull-down

T3 sequence (P12004 whole entry): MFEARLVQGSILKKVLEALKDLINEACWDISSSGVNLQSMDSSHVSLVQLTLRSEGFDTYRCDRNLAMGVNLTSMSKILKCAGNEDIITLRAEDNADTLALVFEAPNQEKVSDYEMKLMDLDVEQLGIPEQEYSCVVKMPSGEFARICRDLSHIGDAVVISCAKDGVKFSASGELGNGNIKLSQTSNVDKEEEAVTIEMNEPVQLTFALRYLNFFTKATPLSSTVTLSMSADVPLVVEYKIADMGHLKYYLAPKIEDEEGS
Sequence of PCNA (Homo sapiens, UniProt P12004) (P12004 whole entry, species assumed): as the sequence (P12004 whole entry) above

**Q.** What does the source list for CEMSHKKSAADKKRSER [κ560-575AA]?
**A.** Binding of His-REV1(1130–1251) / REV1-CTD to immobilized peptide (in words) (His-REV1(1130–1251) [1]): but not to κ560-575AA; Interaction of REV1(1130–1218) with immobilized peptide (in words) (REV1(1130–1218)): failed to interact

**Q.** For CPLEMSHKKSFFDKK [κ558-571FF], which “Binding of His-REV1(1130–1251) / REV1-CTD to immobilized peptide (in words)” value (His-REV1(1130–1251) [1]) is on record?
**A.** failure of κ558-571FF to bind REV1-CTD

**Q.** With CKRPRPEGMQTLESAAKPLTH [η694-713AA] as the molecule, how does the “PCNA binding to immobilized peptide (in words)” value (PCNA [2]) read?
**A.** failed to bind

**Q.** How did the Kd (His-REV1(1130–1251) [3]) turn out when CEMSHKKSFFDKKRSER [κ560-575FF] was run?
**A.** 7.6 µM

**Q.** Which Kd (His-REV1(1130–1251) [3]) does the source give for CQSTGTEPFFKQKSLLL [η524-539FF] here?
**A.** 13 µM

**Q.** With CASRGVLSFFSKKQMQD [ι539-554FF] as the molecule, how does the Kd (His-REV1(1130–1251) [3]) read?
**A.** 69 µM

**Q.** For CKRPRPEGMQTLESFFKPLTH [η694-713FF], which Kd (PCNA [4]) is on record?
**A.** ~0.4 µM

**Q.** And the Kd (PCNA [5])?
**A.** ~0.3 µM

**Q.** Does B1 bind (His-Polκ(1–615))?
**A.** binds

**Q.** Does CSHKKSFFDKKRSER [κ562-575FF] bind (GST-REV1(826–1251))?
**A.** binds

**Q.** Does CKKSFFDKKRSER [κ564-575FF] bind (GST-REV1(826–1251))?
**A.** binds
